Test results reported in ChEMBL document CHEMBL3826885, “Similarities and differences in affinity and binding modes of tricyclic pyrimido- and pyrazinoxanthines at human and rat adenosine receptors” (Bioorg Med Chem, 2016).

Experiments:
[1] = biological target: T1, Adenosine receptor A1 (Rattus norvegicus) (UniProt P25099); assay: Displacement of [3H]CCPA from adenosine receptor A1 in rat brain cortical membranes at 1 uM; type: cell membranes
T1 sequence (whole entry): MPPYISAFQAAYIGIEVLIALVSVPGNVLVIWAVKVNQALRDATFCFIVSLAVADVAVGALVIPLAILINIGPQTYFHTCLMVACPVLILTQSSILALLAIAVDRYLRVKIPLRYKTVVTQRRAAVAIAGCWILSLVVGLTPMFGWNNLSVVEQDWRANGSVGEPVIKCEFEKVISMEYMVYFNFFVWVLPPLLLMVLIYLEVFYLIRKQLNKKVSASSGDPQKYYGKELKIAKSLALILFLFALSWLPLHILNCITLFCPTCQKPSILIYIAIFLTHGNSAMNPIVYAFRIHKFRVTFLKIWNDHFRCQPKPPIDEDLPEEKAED
Summary of the method: (§1)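 Native rat receptors: A1 in brain cortical membranes with [3H]CCPA, A2A in brain striatal membranes, from frozen unstripped rat brains. Compounds were first screened at a single high concentration in three independent experiments. Active compounds then had full inhibition curves over at least 3 orders of magnitude of concentration.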

[2] = biological target: T2, Adenosine receptor A2b (Homo sapiens) (UniProt P29275); assay: Displacement of [3H]PSB-603 from recombinant human adenosine receptor A2b expressed in CHO cell membranes at 1 uM
T2 sequence (whole entry): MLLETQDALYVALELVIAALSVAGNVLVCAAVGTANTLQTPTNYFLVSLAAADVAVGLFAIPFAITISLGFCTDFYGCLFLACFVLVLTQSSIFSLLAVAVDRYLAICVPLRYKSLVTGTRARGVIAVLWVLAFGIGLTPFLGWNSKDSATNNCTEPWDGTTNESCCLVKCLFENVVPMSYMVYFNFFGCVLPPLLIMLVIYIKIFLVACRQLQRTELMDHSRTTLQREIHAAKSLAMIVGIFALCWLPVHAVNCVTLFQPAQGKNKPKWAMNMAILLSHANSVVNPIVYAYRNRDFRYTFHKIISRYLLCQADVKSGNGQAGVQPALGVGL
Summary of the method: (§2)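 Membranes came from CHO cells expressing recombinant receptors (human A1, A2A, A2B, A3; rat A2B, A3). Radioligands were [3H]CCPA for A1 and [3H]PSB-11 or [3H]NECA for A3. A single high concentration was screened first, in three experiments for A1/A2A and two for A2B/A3. Full inhibition curves spanning at least 3 log units were run for potent compounds.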

[3] = biological target: T3, Adenosine receptor A1 (Homo sapiens) (UniProt P30542); assay: Displacement of [3H]CCPA from recombinant human adenosine receptor A1 expressed in CHO cell membranes at 1 uM; summary of the method: as §2
T3 sequence (whole entry): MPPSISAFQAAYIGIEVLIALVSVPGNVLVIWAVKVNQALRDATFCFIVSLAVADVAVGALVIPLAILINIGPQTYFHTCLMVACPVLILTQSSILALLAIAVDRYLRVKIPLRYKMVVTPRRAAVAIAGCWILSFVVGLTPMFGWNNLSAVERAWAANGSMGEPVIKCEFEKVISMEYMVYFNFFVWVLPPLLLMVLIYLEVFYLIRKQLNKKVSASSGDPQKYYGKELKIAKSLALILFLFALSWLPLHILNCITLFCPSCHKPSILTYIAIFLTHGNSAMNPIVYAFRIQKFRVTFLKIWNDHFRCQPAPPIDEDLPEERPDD

[4] = biological target: Adenosine receptor A2a (Rattus norvegicus, UniProt P30543); assay: Displacement of [3H]MSX2 from adenosine receptor A2a in rat brain striatal membranes; type: cell membranes, Membrane; summary of the method: as §1
[5] = biological target: T4, Adenosine receptor A2a (Homo sapiens, UniProt P29274); assay: Displacement of [3H]MSX2 from recombinant human adenosine receptor A2a expressed in CHO cell membranes at 1 uM; summary of the method: as §2
[6] = biological target: T5, Adenosine receptor A3 (Rattus norvegicus) (UniProt P28647); assay: Displacement of [3H]NECA from recombinant rat adenosine receptor A3 expressed in CHO cell membranes at 1 uM; summary of the method: as §2
T5 sequence (whole entry): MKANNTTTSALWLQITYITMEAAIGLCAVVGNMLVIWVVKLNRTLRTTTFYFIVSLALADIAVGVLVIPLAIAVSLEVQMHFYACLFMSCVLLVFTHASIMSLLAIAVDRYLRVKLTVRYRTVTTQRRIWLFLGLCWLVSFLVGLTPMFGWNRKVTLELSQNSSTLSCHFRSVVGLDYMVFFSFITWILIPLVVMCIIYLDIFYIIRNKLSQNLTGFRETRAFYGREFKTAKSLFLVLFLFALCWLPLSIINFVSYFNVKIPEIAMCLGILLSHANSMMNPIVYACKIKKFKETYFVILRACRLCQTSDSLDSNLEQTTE

[7] = biological target: T4, Adenosine receptor A2a; assay: Displacement of [3H]MSX2 from recombinant human adenosine receptor A2a expressed in CHO cell membranes; summary of the method: as §2
[8] = biological target: T6, Adenosine receptor A1 (Homo sapiens, UniProt P30542); assay: Displacement of [3H]CCPA from recombinant human adenosine receptor A1 expressed in CHO cell membranes; summary of the method: as §2
T6 sequence (P30542 whole entry): T3 sequence (whole entry)

[9] = biological target: T7, Adenosine receptor A2b (Rattus norvegicus) (UniProt P29276); assay: Displacement of [3H]PSB-603 from recombinant rat adenosine receptor A2b expressed in CHO cell membranes at 1 uM; summary of the method: as §2
T7 sequence (whole entry): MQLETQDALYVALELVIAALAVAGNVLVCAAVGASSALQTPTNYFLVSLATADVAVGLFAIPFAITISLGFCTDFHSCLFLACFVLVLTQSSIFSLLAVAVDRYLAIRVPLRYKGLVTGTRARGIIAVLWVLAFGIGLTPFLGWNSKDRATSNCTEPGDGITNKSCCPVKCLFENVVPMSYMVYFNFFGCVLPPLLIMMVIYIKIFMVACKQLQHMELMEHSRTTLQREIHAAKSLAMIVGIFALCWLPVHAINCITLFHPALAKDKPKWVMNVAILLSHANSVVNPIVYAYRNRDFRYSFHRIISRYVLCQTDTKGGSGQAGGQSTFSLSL

[10] = biological target: T8, Adenosine receptor A3 (Homo sapiens, UniProt P0DMS8); assay: Displacement of [3H]PSB-11 from recombinant human adenosine receptor A3 expressed in CHO cell membranes
T8 sequence (P0DMS8 whole entry): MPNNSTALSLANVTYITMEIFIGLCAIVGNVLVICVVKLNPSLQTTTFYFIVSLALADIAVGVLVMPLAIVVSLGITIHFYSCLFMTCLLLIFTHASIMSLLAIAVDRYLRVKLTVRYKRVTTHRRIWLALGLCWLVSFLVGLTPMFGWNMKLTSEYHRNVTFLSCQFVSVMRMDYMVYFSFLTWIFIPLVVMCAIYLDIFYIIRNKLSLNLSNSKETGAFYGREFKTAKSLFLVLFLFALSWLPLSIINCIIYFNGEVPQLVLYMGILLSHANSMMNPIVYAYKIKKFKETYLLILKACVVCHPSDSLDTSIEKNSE

[11] = biological target: T9, Adenosine receptor A3 (Homo sapiens) (UniProt P0DMS8); assay: Displacement of [3H]PSB11 from recombinant human adenosine receptor A3 expressed in CHO cell membranes at 1 uM; summary of the method: as §2
T9 sequence (whole entry): T8 sequence (P0DMS8 whole entry)

[12] = biological target: T10, Adenosine receptor A2b (Rattus norvegicus, UniProt P29276); assay: Displacement of [3H]PSB-603 from recombinant rat adenosine receptor A2b expressed in CHO cell membranes
T10 sequence (P29276 whole entry): T7 sequence (whole entry)
Summary of the method: (§3)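 Membranes came from CHO cells expressing recombinant receptors (human A1, A2A, A2B, A3; rat A2B, A3). Radioligands were [3H]CCPA for A1 and [3H]PSB-11 or [3H]NECA for A3. A single high concentration was screened first, in three experiments for A1/A2A and two for A2B/A3.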

[13] = biological target: Adenosine receptor A2a (Rattus norvegicus) (UniProt P30543); assay: Displacement of [3H]MSX2 from Adenosine receptor A2a in rat brain striatal membranes at 1 uM; type: cell membranes; details: Membrane; summary of the method: as §1
[14] = biological target: T11, Adenosine receptor A1 (Rattus norvegicus, UniProt P25099); assay: Displacement of [3H]CCPA from adenosine receptor A1 in rat brain cortical membranes; type: cell membranes
T11 sequence (P25099 whole entry): T1 sequence (whole entry)
Summary of the method: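 Native rat receptors: A1 in brain cortical membranes with [3H]CCPA, A2A in brain striatal membranes, from frozen unstripped rat brains. Compounds were first screened at a single high concentration in three independent experiments.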

[15] = biological target: T12, Adenosine receptor A2b (Homo sapiens, UniProt P29275); assay: Displacement of [3H]PSB-603 from recombinant human adenosine receptor A2b expressed in CHO cell membranes; summary of the method: as §3
T12 sequence (P29275 whole entry): T2 sequence (whole entry)

[16] = biological target: T13, Adenosine receptor A3 (Rattus norvegicus, UniProt P28647); assay: Displacement of [3H]NECA from recombinant rat adenosine receptor A3 expressed in CHO cell membranes; summary of the method: as §3
T13 sequence (P28647 whole entry): T5 sequence (whole entry)

Sequence of Adenosine receptor A2a (Rattus norvegicus) (P30543 whole entry): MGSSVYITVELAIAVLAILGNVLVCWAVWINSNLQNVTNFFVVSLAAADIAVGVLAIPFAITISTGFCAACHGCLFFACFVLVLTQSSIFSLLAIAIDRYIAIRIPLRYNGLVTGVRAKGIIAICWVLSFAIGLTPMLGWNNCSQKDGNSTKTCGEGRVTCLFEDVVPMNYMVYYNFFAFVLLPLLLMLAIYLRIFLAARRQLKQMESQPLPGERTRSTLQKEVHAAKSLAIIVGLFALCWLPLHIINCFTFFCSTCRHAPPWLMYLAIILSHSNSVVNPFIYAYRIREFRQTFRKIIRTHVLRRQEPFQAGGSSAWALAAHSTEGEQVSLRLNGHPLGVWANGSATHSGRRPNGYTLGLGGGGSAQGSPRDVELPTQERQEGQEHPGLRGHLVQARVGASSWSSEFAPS
Sequence of Adenosine receptor A2a (Rattus norvegicus, UniProt P30543) (P30543 whole entry): as above
T4 sequence (P29274 whole entry): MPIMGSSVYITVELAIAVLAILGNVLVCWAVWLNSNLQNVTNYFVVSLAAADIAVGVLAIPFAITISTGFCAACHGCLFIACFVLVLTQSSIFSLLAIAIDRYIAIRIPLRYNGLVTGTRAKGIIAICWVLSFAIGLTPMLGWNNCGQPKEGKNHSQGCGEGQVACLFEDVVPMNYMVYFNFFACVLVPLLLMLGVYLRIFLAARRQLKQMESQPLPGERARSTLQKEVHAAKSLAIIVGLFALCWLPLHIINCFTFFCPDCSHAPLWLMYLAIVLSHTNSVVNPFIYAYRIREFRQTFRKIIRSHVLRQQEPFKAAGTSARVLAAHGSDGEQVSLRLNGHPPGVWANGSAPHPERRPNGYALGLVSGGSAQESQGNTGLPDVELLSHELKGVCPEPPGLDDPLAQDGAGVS

Row | SMILES | inhibition [1] | inhibition [2] | inhibition [3] | Ki [4] | inhibition [5] | inhibition [6] | Ki [7] | Ki [8] | inhibition [9] | Ki [10] | inhibition [11] | Ki [12] | inhibition [13] | Ki [14] | Ki [15] | Ki [16]
1 | CCCn1c(=O)c2c(nc3n2CCCN3c2ccc(OCCN3CCCC3)cc2)n(CCC)c1=O | 53% | 10% | 22% | > 1000 nM | 10% | 10% | 2380 nM | 1990 nM | 4% | > 1000 nM | 20% | > 1000 nM | 28% | 175 nM | > 1000 nM | > 1000 nM
2 | CCCCn1c(=O)c2c(nc3n2CCCN3c2ccc(OCCN3CCCCC3)cc2)n(CCCC)c1=O | 65% | 41% | 42% | 1480 nM | 53% | 20% | 921 nM | 713 nM | 9% | – | 48% | > 1000 nM | 49% | 127 nM | > 1000 nM | > 1000 nM
3 | CCCCn1c(=O)c2c(nc3n2CCCN3CCc2ccc(O)cc2)n(CCCC)c1=O | 51% | 80% | – | 518 nM | – | – | – | – | – | 619 nM | 44% | – | 63% | 184 nM | 131 nM | –
4 | CCn1c(=O)c2c(nc3n2CCCN3CCc2ccc(O)cc2)n(CC)c1=O | 14% | 42% | 20% | 271 nM | 30% | 19% | 2180 nM | 2020 nM | 14% | – | – | – | 80% | – | > 500 nM | –
5 | CCCn1c(=O)c2c(nc3n2CCCN3c2ccc(OCCN(C)C)cc2)n(CCC)c1=O | 47% | 17% | – | > 1000 nM | – | – | – | – | – | > 1000 nM | 17% | – | 44% | 180 nM | > 1000 nM | –
6 | CCCn1c(=O)c2c(nc3n2CCCN3c2ccc(OCCN3CCOCC3)cc2)n(CCC)c1=O | 14% | 3% | – | 1930 nM | – | – | – | – | – | > 1000 nM | 23% | – | 45% | > 1000 nM | > 1000 nM | –
7 | CCCn1c(=O)c2c(nc3n2CCCN3CCc2ccc(O)cc2)n(CCC)c1=O | 33% | 58% | – | 464 nM | – | – | – | – | – | > 1000 nM | 24% | – | 67% | 370 nM | 663 nM | –
8 | CCCn1c(=O)c2c(nc3n2CCCN3CCc2ccc(OCCN3CCOCC3)cc2)n(CCC)c1=O | 26% | 50% | – | > 1000 nM | – | – | – | – | – | > 1000 nM | 20% | – | 44% | > 500 nM | 853 nM | –
9 | Cn1c(=O)c2c(nc3n2CCCN3CCc2ccc(OCCN3CCOCC3)cc2)n(C)c1=O | 0% | -5% | – | 585 nM | – | – | – | – | – | > 1000 nM | -3% | – | 71% | > 1000 nM | > 1000 nM | –
10 | CCCCn1c(=O)c2c(nc3n2CCCN3c2ccc(OCCN3CCCC3)cc2)n(CCCC)c1=O | 69% | 34% | 41% | 989 nM | 68% | 20% | 666 nM | 658 nM | 15% | – | 48% | > 1000 nM | 49% | 72 nM | > 1000 nM | > 1000 nM
